Assay results taken from ChEMBL document CHEMBL1148346, “Tiplaxtinin, a novel, orally efficacious inhibitor of plasminogen activator inhibitor-1: design, synthesis, and preclinical characterization” (J Med Chem, 2004).
pIC50: −log10 of the molar value.

Experiments:
[1] = target: Plasminogen activator inhibitor 1 (Homo sapiens, UniProt P05121); test: Inhibition of human plasminogen activator inhibitor-1
[2] = AUC after administration at 100 mg/kg/day in dogs; assay type: ADME, organism-based, Canis lupus familiaris; settings: dog, plasma
[3] = Cmax after single intravenous bolus of 1 mg/kg in dogs; assay type: ADME, organism-based, Canis lupus familiaris; set-up: dose 1 mg/kg, route intravenous; settings: dog, in vivo
How it was run: (§1)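 Male beagle dogs given a single iv bolus of 1 mg/kg. Plasma sampled, with apparent half-life, Cmax and AUC0-∞ derived.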

[4] = Relative bioavailability after oral dose of compound at 3 mg/kg in dogs; assay type: ADME, organism-based, Canis lupus familiaris; settings: dog, in vivo
How it was run: (§2)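 Male beagle dogs given a single oral dose of 3 mg/kg. Plasma sampled, with Cmax and half-life derived and relative bioavailability calculated.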

[5] = test system: Canis familiaris; test: Oral efficacy in dog thrombosis model at 3 mg/kg expressed as occlusion time; assay type: functional, Canis lupus familiaris
How it was run: (§3)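 Anesthetized dogs dosed orally, then an electrolytic injury made in the coronary artery lumen. Occlusion was taken as zero flow, and flow, occlusion time and spontaneous reperfusion were monitored over 4 h. Three dogs per group, mean ± SEM.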

[6] = test system: Canis familiaris; test: Oral efficacy in dog thrombosis model at 3 mg/kg expressed as coronary flow reduction
[7] = Half-life after oral dose of compound at 3 mg/kg in dogs; assay type: ADME, organism-based, Canis lupus familiaris; set-up: dose 3 mg/kg, route oral; settings: dog, in vivo; how it was run: as §2
[8] = test system: Rattus norvegicus; test: Oral efficacy in rat thrombosis model at 1 mg/kg expressed as occlusion time; assay type: functional
How it was run: (§4)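 Anesthetized, instrumented rats dosed orally before chemical induction of an occlusive carotid artery thrombus. Time to occlusion, carotid flow, patency and thrombus weight compared with vehicle, four rats per group, mean ± SEM.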

[9] = Apparent half-life after single intravenous bolus of 1 mg/kg in dogs; assay type: ADME, organism-based, Canis lupus familiaris; set-up: dose 1 mg/kg, route intravenous; settings: dog, in vivo; how it was run: as §1
[10] = AUC0-infinity after single intravenous bolus of 1 mg/kg in rats; assay type: ADME, organism-based; set-up: time infinity, dose 1 mg/kg, route intravenous; settings: rat, plasma
[11] = Apparent half-life after single intravenous bolus of 1 mg/kg in rats; assay type: ADME, organism-based; set-up: dose 1 mg/kg, route intravenous; settings: rat, in vivo
[12] = test system: Canis familiaris; test: Oral efficacy in dog thrombosis model at 3 mg/kg expressed as spontaneous reperfusion; assay type: functional, Canis lupus familiaris; how it was run: as §3
[13] = Half-life after repeated oral dose of compound at 1 mg/kg in rats; assay type: ADME, organism-based; set-up: dose 1 mg/kg, route oral; settings: rat, in vivo
How it was run: (§5)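 Male SD rats given repeated oral doses of 1 mg/kg. Plasma concentrations measured, with Cmax, half-life and AUC0-24 derived.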

[14] = AUC0-infinity after single intravenous bolus of 1 mg/kg in dogs; assay type: ADME, organism-based, Canis lupus familiaris; set-up: time infinity, dose 1 mg/kg, route intravenous; settings: dog, plasma; how it was run: as §1
[15] = test system: Rattus norvegicus; test: Oral efficacy in rat thrombosis model at 1 mg/kg expressed as carotid flow reduction; assay type: functional; how it was run: as §4
[16] = test system: Canis familiaris; test: Oral efficacy in dog thrombosis model at 3 mg/kg expressed as arterial occlusion; assay type: functional, Canis lupus familiaris; how it was run: as §3
[17] = Cmax after single intravenous bolus of 1 mg/kg in rats; assay type: ADME, organism-based; set-up: dose 1 mg/kg, route intravenous; settings: rat, in vivo
[18] = test system: Rattus norvegicus; test: Oral efficacy in rat thrombosis model at 1 mg/kg expressed as thrombus weight; assay type: functional; how it was run: as §4
[19] = Cmax after oral dose of compound at 3 mg/kg in dogs; assay type: ADME, organism-based, Canis lupus familiaris; set-up: dose 3 mg/kg, route oral; settings: dog, in vivo; how it was run: as §2
[20] = AUC after administration at 2000 mg/kg/day in rats; assay type: ADME, organism-based; settings: rat, plasma
[21] = Cmax after repeated oral dose of compound at 1 mg/kg in rats; assay type: ADME, organism-based; set-up: dose 1 mg/kg, route oral; settings: rat, in vivo; how it was run: as §5
[22] = AUC0-24 after repeated oral dose of compound at 1 mg/kg in rats; assay type: ADME, organism-based; set-up: time < 24 hr, dose 1 mg/kg, route oral; settings: rat, plasma; how it was run: as §5
[23] = test system: Rattus norvegicus; test: Oral efficacy in rat thrombosis model at 1 mg/kg expressed as arterial occlusion; assay type: functional; how it was run: as §4

Chain of Plasminogen activator inhibitor 1 (P05121 whole entry): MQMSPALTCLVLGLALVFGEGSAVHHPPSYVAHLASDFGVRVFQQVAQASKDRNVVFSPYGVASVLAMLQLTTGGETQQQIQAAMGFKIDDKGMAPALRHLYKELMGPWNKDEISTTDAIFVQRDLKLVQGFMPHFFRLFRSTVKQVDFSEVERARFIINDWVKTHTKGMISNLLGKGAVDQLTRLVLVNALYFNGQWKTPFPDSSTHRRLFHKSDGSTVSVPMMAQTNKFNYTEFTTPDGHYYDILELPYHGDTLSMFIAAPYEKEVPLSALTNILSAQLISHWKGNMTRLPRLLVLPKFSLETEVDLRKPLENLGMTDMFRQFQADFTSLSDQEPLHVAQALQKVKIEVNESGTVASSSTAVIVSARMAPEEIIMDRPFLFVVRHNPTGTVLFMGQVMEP

Compound `CC(C)(C)c1ccc(Cn2cc(C(=O)C(=O)O)c3cc(-c4cccc(C(C)(C)C)c4)ccc32)cc1` has a pIC50 [1] of 5.00.
Compound `O=C(O)c1ccc(-n2c(-c3ccccc3)cc3c2CCc2ccccc2-3)cc1O` has a pIC50 [1] of 4.89.
Compound `CC(C)(C)c1ccc(Cn2cc(C(=O)C(=O)O)c3ccc(-c4ccc(OC(F)(F)F)cc4)cc32)cc1` has a pIC50 [1] of under 4.30.
With `O=C(O)C(=O)c1cn(Cc2ccccc2)c2cc(-c3ccc(OC(F)(F)F)cc3)ccc12` the pIC50 [1] was 4.77.
`CC(C)(C)c1ccc(Cn2cc(C(=O)C(=O)O)c3cc(-c4ccc(OC(F)(F)F)cc4)ccc32)cc1` gave a pIC50 [1] of 4.80.
Compound `O=C(O)C(=O)c1cn(Cc2ccc(F)cc2)c2cc(-c3ccccc3)ccc12` has a pIC50 [1] of 4.46.
`O=C(O)C(=O)c1cn(Cc2ccccc2)c2cc(-c3ccccc3)ccc12` showed a pIC50 [1] of 4.59.
Work on `O=C(O)C(=O)c1cn(Cc2ccccc2)c2cccc(-c3ccc(OC(F)(F)F)cc3)c12` yielded a pIC50 [1] of under 4.30.
With `O=C(O)C(=O)c1cn(Cc2ccccc2)c2ccc(-c3ccc(OC(F)(F)F)cc3)cc12` [TIPLASININ] the AUC [2] was about 613 µg·h/mL, the Cmax [3] was 13400 ng/mL and the bioavailability [4] was 32%. It also gave an Occlusion time [5] of 71.6 min, a Coronary flow reduction [6] of 66% and a half-life [7] of 5.42 h. It also gave an Occlusion time [8] of 50.5 min, a half-life [9] of 3.73 h and an AUC(0-inf) [10] of 2.45 µg·h/mL. The half-life [11] was 2.95 h, the Spontaneous reperfusion [12] was 100% and the half-life [13] was 4.1 h. For the same compound, the AUC(0-inf) [14] was 20.5 µg·h/mL, the Carotid flow reduction [15] was 47.3% and the Arterial occlusion [16] was 100%. It also gave a Cmax [17] of 4950 ng/mL, a Thrombus weight [18] of 0.5 mg and a Cmax [19] of 2140 ng/mL. The AUC [20] was about 1510 µg·h/mL, the Cmax [21] was 230 ng/mL and the AUC at 24 h [22] was 0.96 µg·h/mL. For the same compound, the Arterial occlusion [23] was 25%.
For `COc1cccc(-c2ccc3c(c2)c(C(=O)C(=O)O)cn3Cc2ccc(C(C)(C)C)cc2)c1`, the pIC50 [1] was 4.68.
In the case of `Cc1cccc(-c2ccc3c(c2)c(C(=O)C(=O)O)cn3Cc2ccc(C(C)(C)C)cc2)c1` [ALEPLASININ], the pIC50 [1] was 5.07.
In the case of `O=C(Nc1ccc(Cl)c(Cl)c1)c1ccc(CNc2cc([N+](=O)[O-])ccc2C(=O)O)cc1`, the pIC50 [1] was 4.89.
Work on `CN(C)CCSc1ccc(/C=c2\[nH]c(=O)/c(=C/c3ccccc3)[nH]c2=O)s1` yielded a pIC50 [1] of 5.10.
